These results are taken from PubChem BioAssay.

Structures are written as SMILES. Values without a mark were called inactive.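 Rule for the calls: active = growth inhibition above a set limit, 3 SD over mean compound inhibition, in both replicates (cut at about 43% in these data); inconclusive = above the limit in only one replicate; inactive = at or below the limit in both replicates.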

The assay can be described thus: S. cerevisiae growth inhibition in restrictive medium, OD615, pilot screen, restrictive growth control, yeast lifespan reduction project (AID 706). The following applies: OD615, 48 h, at 10 µM, active compounds read high. Put shortly:
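Assay system – genetically modified Saccharomyces cerevisiae, DeaD replicative lifespan assay strain · Medium – CSMM-D glucose medium · Doses – 10 µM compound, 0.25% DMSO · Times – 4 h pre-incubation, 48 h exposure at 30 °C · Signal – optical density at 615 nm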
Regarding `CSc1ccc(S(=O)(=O)N2CCN(Cc3ccc4c(c3)OCO4)CC2)cc1`, the growth inhibition is 14.3%.
Then `Cc1ccc(F)c(NC(=O)C2CCCCC2C(=O)O)c1` (stereo unspecified), with -20.6%; and `CC(=O)c1sc(NC(=O)c2ccco2)nc1-c1ccccc1`, with 6.05%.
As to `CCn1c(C(C)NC(=O)Cc2ccccc2)nc2ccccc21` (stereo unspecified), the growth inhibition was -17.6%.
Then `CCOC(=O)N1CCN(C(=O)Cn2ncc3ccccc32)CC1`, with -4.71%; and `CCCCCn1c(CNC(=O)CCC)nc2ccccc21`, with -2.36%.
Take `COc1ccc(-n2ncc3c(N4CCCCC4)ncnc32)cc1`: the growth inhibition is 0.385%.
Then `O=C(c1cccc(S(=O)(=O)N2CCCC2)c1)c1cccc(S(=O)(=O)N2CCCC2)c1`, with -7.98%; and `CC(C)Cc1nnc(NC(=O)CCN2C(=O)c3ccccc3C2=O)s1`, with 16%; and `Cc1cc(C)c(S(=O)(=O)N2CCN(CCO)CC2)c(C)c1`, with 10.5%.
Then `CCOC(=O)c1nn(-c2ccc3c(c2)CCN3C(C)=O)cc1O`, with -5.95%; and `CCN1CCN(C(c2ccccc2)c2sc3nc(C)nn3c2O)CC1` (stereo unspecified), with 1.3%; and `Cc1ccc(O)c(-c2cc(C(F)(F)C(F)F)nc(-c3ccccc3)n2)c1`, with -10.4%.
For the compound `COc1ccc(CN2CCCCC2C(=O)Nc2ccc(OC)c(OC)c2)cc1OC` (stereo unspecified), the growth inhibition is -12.6%.
The same measure for `CCC(Sc1nncn1C)C(=O)Nc1nnc(-c2ccccc2Cl)s1` (stereo unspecified): 31.5%; for `COc1ccc(S(=O)(=O)NCC2CCC(C(=O)N3CCC4(CC3)OCCO4)CC2)cc1` (stereo unspecified): -3.68%.
